From ChEMBL document CHEMBL4477207, “Discovery of Novel 3-Quinoline Carboxamides as Potent, Selective, and Orally Bioavailable Inhibitors of Ataxia Telangiectasia Mutated (ATM) Kinase” (J Med Chem, 2016)
≈ marks a conversion by molar mass, not a printed value. Calls of active or inactive are those of the source. The calls are words filed in the database; no cut-off is given here.

Assays:
[1] = Volume of distribution at steady state in Han Wistar rat at 2 mg/kg, iv or 5 mg/kg, po; format: ADME, organism-based; details: in vivo, read-out: Vdss
[2] = Clearance in Han Wistar rat at 2 mg/kg, iv or 5 mg/kg, po; format: ADME, organism-based; details: in vivo
[3] = Clearance in dog at 1.7 mg/kg, iv or 4.2 mg/kg, po; format: ADME, organism-based, Canis lupus familiaris; details: in vivo
[4] = Thermodynamic solubility of the compound in 0.1M aqueous phosphate buffer at pH 7.4 after 24 hrs by LC-UV analysis; format: physicochemical; details: read-out: Therm_solubility
How it was run: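 Solid samples equilibrated in 0.1 M aqueous phosphate buffer, pH 7.4, for 24 h at 25 °C.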

[5] = Intrinsic clearance in human hepatocytes assessed per million cells; format: ADME, cell-based, Hepatocyte; details: read-out: CLH
How it was run: (§1)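 Intrinsic clearance measured in hepatocytes of each species, reported as µL/min/10⁶ cells.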

[6] = Intrinsic clearance in mouse hepatocytes assessed per million cells; format: ADME, cell-based, Hepatocyte; details: read-out: CLH; how it was run: as §1
[7] = Intrinsic clearance in rat hepatocytes assessed per million cells; format: ADME, cell-based, Hepatocyte; details: read-out: CLH; how it was run: as §1
[8] = Intrinsic clearance in dog hepatocytes assessed per million cells; format: ADME, cell-based, Canis lupus familiaris, Hepatocyte; details: read-out: CLH; how it was run: as §1
[9] = Volume of distribution at steady state in dog at 1.7 mg/kg, iv or 4.2 mg/kg, po; format: ADME, organism-based, Canis lupus familiaris; details: in vivo, read-out: Vdss
[10] = Oral bioavailability in Han Wistar rat at 5 mg/kg; format: ADME, organism-based; details: in vivo
[11] = Oral bioavailability in dog at 4.2 mg/kg; format: ADME, organism-based, Canis lupus familiaris; details: in vivo
[12] = AUC (0 to 24 hrs) in nude mouse at 50 mg/kg, po; format: ADME, organism-based; design: dose 50 mg/kg, time < 24 hr, route oral; details: in vivo
How it was run: (§2)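 Nude mice, single oral dose of 50 mg/kg. Vehicle was either a propylene glycol aqueous solution or 10% DMSO:90% captisol solution.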

Mus musculus = experiment: Time duration during which free plasma concentration stays above in-vitro ATM IC50 level in nude mouse at 50 mg/kg, po; format: ADME, organism-based; details: in vivo; how it was run: as §2
[13] = Cmax in nude mouse at 50 mg/kg, po; format: ADME, organism-based; design: dose 50 mg/kg, route oral; details: in vivo; how it was run: as §2
in vitro [14] = details: human, hepatocytes
in vitro [15] = details: rat, hepatocytes
physchem = details: octanol/buffer, pH 7.4
SW-620 = experiment: Antitumor activity against human SW620 cells xenografted in immunocompromised athymic Swiss nude mouse assessed as tumor growth inhibition at 50 mg/kg, ip once in a week for 3 weeks regime starting day 1 post xenograft; format: functional, organism-based
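Wherever logD is given: determined by the shake flask method.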

Vd [1] [L/kg]	clearance [2] [mL/min/kg]	clearance [3] [mL/min/kg]	solubility thermodynamic at 24 h [4] [µM]	hepatocyte CLint [5] [µL/min/1e6 cells]	hepatocyte CLint [6] [µL/min/1e6 cells]	hepatocyte CLint [7] [µL/min/1e6 cells]	hepatocyte CLint [8] [µL/min/1e6 cells]	Vd [9] [L/kg]	bioavailability [10] [%]	bioavailability [11] [%]	AUC(0-t) at 24 h [12] [µM·h]	Time (Mus musculus) [h]	Cmax [13] [µM]	hepatocyte CLint at 1.5 h (in vitro [14]) [µL/min/1e6 cells]	hepatocyte CLint at 1.5 h (in vitro [15]) [µL/min/1e6 cells]	logD (physchem)	Structure (SMILES)	TGI (SW-620)
1.1	18	50	590 (≈ 248 µg/mL)	< 2.6	18	< 5.3	11	2.6	46	31	40	10	6	< 2.6	< 5.3	2.5	COCc1ccc(-c2ccc3ncc(C(N)=O)c(N[C@@H](C)C4CCOCC4)c3c2)cn1	
																	CCc1c2c(nc3ccc(OC(=O)N4CCC(N5CCCCC5)CC4)cc13)-c1cc3c(c(=O)n1C2)COC(=O)[C@]3(O)CC	Active
